System: U2OS
Experiment: Multiplex assay against U2OS
Type: toxicity, cell-based
Conditions: human
Method in brief: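 Hoechst33342, BioTracker Green Microtubule Cytoskeleton Dye, MitoTracker Red and Annexin V Alexa Fluor 680 were added to live cells at seeding, and imaging on a CQ1 microscope at 37°C and 5% CO2 followed compound addition. Gating by CellPathfinder machine learning separated cells into Hoechst high-intensity objects or normal cells, then normal cells into healthy, pyknosed or fragmented nuclei, then pyknosed cells into mitotic or apoptotic. Per cents of healthy-nucleus cells are reported for the tubulin, mitochondrial-mass and membrane-permeability phenotypes.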

[1] = 12 h, 1 µM, compound concentration 1 uM, replicate 1
[2] = 12 h, 1 µM, compound concentration 1 uM, replicate 2
[3] = 12 h, 10 µM, compound concentration 10 uM, replicate 1
[4] = 12 h, 10 µM, compound concentration 10 uM, replicate 2
[5] = 24 h, 1 µM, compound concentration 1 uM, replicate 1
[6] = 24 h, 1 µM, compound concentration 1 uM, replicate 2
[7] = 24 h, 10 µM, compound concentration 10 uM, replicate 1
[8] = 24 h, 10 µM, compound concentration 10 uM, replicate 2
[9] = 48 h, 1 µM, compound concentration 1 uM, replicate 1
[10] = 48 h, 1 µM, compound concentration 1 uM, replicate 2
[11] = 48 h, 10 µM, compound concentration 10 uM, replicate 1
[12] = 48 h, 10 µM, compound concentration 10 uM, replicate 2

In the case of `CC1=C(C(=O)Nc2cc3cn[nH]c3cc2F)C(c2ccc(C(F)(F)F)cc2)CC(=O)N1` (stereo not drawn), the “Population Apoptotic (%)” value [1] is reported as 46%, the “Population Fragmented Nuclei (%)” value [1] is reported as 9% and the “Population Healthy Nuclei (%)” value [1] is reported as 78%. The “Population Hoechst High Intensity Objects (%)” value [1] was 4%, the “Population Membrane Permeable-Phenotype (%)” value [1] was 6% and the “Population Mitochondria Different-Phenotype (%)” value [1] was 5%. The “Population Mitotic Cells (%)” value [1] was 53%, the “Population Normal (%)” value [1] was 95% and the “Population Pyknosed Nuclei (%)” value [1] was 12%. The “Population Tubulin-Different-Phenotype (%)” value [1] was 10%, the “Total Cell Count” value [1] was 190 and the “Population Apoptotic (%)” value [2] was 50%. The “Population Fragmented Nuclei (%)” value [2] was 2%, the “Population Healthy Nuclei (%)” value [2] was 93% and the “Population Hoechst High Intensity Objects (%)” value [2] was 10%. The “Population Membrane Permeable-Phenotype (%)” value [2] was 4%, the “Population Mitochondria Different-Phenotype (%)” value [2] was 9% and the “Population Mitotic Cells (%)” value [2] was 50%. For the same compound, the “Population Normal (%)” value [2] was 89%, the “Population Pyknosed Nuclei (%)” value [2] was 4% and the “Population Tubulin-Different-Phenotype (%)” value [2] was 14%. For the same compound, the “Total Cell Count” value [2] was 76, the “Population Apoptotic (%)” value [3] was 40% and the “Population Fragmented Nuclei (%)” value [3] was 7%. For the same compound, the “Population Healthy Nuclei (%)” value [3] was 77%, the “Population Hoechst High Intensity Objects (%)” value [3] was 8% and the “Population Membrane Permeable-Phenotype (%)” value [3] was 3%. The “Population Mitochondria Different-Phenotype (%)” value [3] was 9%, the “Population Mitotic Cells (%)” value [3] was 60% and the “Population Normal (%)” value [3] was 91%. The “Population Pyknosed Nuclei (%)” value [3] was 14%, the “Population Tubulin-Different-Phenotype (%)” value [3] was 4% and the “Total Cell Count” value [3] was 223. The “Population Apoptotic (%)” value [4] was 50%, the “Population Fragmented Nuclei (%)” value [4] was 21% and the “Population Healthy Nuclei (%)” value [4] was 70%. For the same compound, the “Population Hoechst High Intensity Objects (%)” value [4] was 9%, the “Population Membrane Permeable-Phenotype (%)” value [4] was 5% and the “Population Mitochondria Different-Phenotype (%)” value [4] was 12%. For the same compound, the “Population Mitotic Cells (%)” value [4] was 50%, the “Population Normal (%)” value [4] was 90% and the “Population Pyknosed Nuclei (%)” value [4] was 7%. For the same compound, the “Population Tubulin-Different-Phenotype (%)” value [4] was 25%, the “Total Cell Count” value [4] was 97 and the “Population Apoptotic (%)” value [5] was 56%. For the same compound, the “Population Fragmented Nuclei (%)” value [5] was 8%, the “Population Healthy Nuclei (%)” value [5] was 82% and the “Population Hoechst High Intensity Objects (%)” value [5] was 2%. For the same compound, the “Population Membrane Permeable-Phenotype (%)” value [5] was 6%, the “Population Mitochondria Different-Phenotype (%)” value [5] was 9% and the “Population Mitotic Cells (%)” value [5] was 43%. The “Population Normal (%)” value [5] was 97%, the “Population Pyknosed Nuclei (%)” value [5] was 8% and the “Population Tubulin-Different-Phenotype (%)” value [5] was 9%. For the same compound, the “Total Cell Count” value [5] was 176, the “Population Apoptotic (%)” value [6] was 42% and the “Population Fragmented Nuclei (%)” value [6] was 7%. The “Population Healthy Nuclei (%)” value [6] was 86%, the “Population Hoechst High Intensity Objects (%)” value [6] was 4% and the “Population Membrane Permeable-Phenotype (%)” value [6] was 10%. The “Population Mitochondria Different-Phenotype (%)” value [6] was 13%, the “Population Mitotic Cells (%)” value [6] was 57% and the “Population Normal (%)” value [6] was 95%. For the same compound, the “Population Pyknosed Nuclei (%)” value [6] was 6%, the “Population Tubulin-Different-Phenotype (%)” value [6] was 16% and the “Total Cell Count” value [6] was 93. The “Population Apoptotic (%)” value [7] was 66%, the “Population Fragmented Nuclei (%)” value [7] was 6% and the “Population Healthy Nuclei (%)” value [7] was 86%. For the same compound, the “Population Membrane Permeable-Phenotype (%)” value [7] was 1%, the “Population Mitochondria Different-Phenotype (%)” value [7] was 6% and the “Population Mitotic Cells (%)” value [7] was 33%. For the same compound, the “Population Pyknosed Nuclei (%)” value [7] was 7%, the “Population Tubulin-Different-Phenotype (%)” value [7] was 4% and the “Total Cell Count” value [7] was 277. For the same compound, the “Population Apoptotic (%)” value [8] was 75%, the “Population Fragmented Nuclei (%)” value [8] was 23% and the “Population Healthy Nuclei (%)” value [8] was 68%. The “Population Hoechst High Intensity Objects (%)” value [8] was 6%, the “Population Membrane Permeable-Phenotype (%)” value [8] was 4% and the “Population Mitochondria Different-Phenotype (%)” value [8] was 14%. For the same compound, the “Population Mitotic Cells (%)” value [8] was 25%, the “Population Normal (%)” value [8] was 93% and the “Population Pyknosed Nuclei (%)” value [8] was 8%. The “Population Tubulin-Different-Phenotype (%)” value [8] was 29%, the “Total Cell Count” value [8] was 119 and the “Population Apoptotic (%)” value [9] was 34%. For the same compound, the “Population Fragmented Nuclei (%)” value [9] was 7%, the “Population Healthy Nuclei (%)” value [9] was 85% and the “Population Hoechst High Intensity Objects (%)” value [9] was 2%. For the same compound, the “Population Membrane Permeable-Phenotype (%)” value [9] was 3%, the “Population Mitochondria Different-Phenotype (%)” value [9] was 12% and the “Population Mitotic Cells (%)” value [9] was 65%. For the same compound, the “Population Normal (%)” value [9] was 97%, the “Population Pyknosed Nuclei (%)” value [9] was 7% and the “Population Tubulin-Different-Phenotype (%)” value [9] was 11%. For the same compound, the “Total Cell Count” value [9] was 181, the “Population Apoptotic (%)” value [10] was 75% and the “Population Fragmented Nuclei (%)” value [10] was 6%. For the same compound, the “Population Healthy Nuclei (%)” value [10] was 90%, the “Population Hoechst High Intensity Objects (%)” value [10] was 4% and the “Population Membrane Permeable-Phenotype (%)” value [10] was 6%. For the same compound, the “Population Mitochondria Different-Phenotype (%)” value [10] was 18%, the “Population Mitotic Cells (%)” value [10] was 25% and the “Population Normal (%)” value [10] was 95%. The “Population Pyknosed Nuclei (%)” value [10] was 2%, the “Population Tubulin-Different-Phenotype (%)” value [10] was 12% and the “Total Cell Count” value [10] was 77. The “Population Fragmented Nuclei (%)” value [11] was 7%, the “Population Healthy Nuclei (%)” value [11] was 77% and the “Population Hoechst High Intensity Objects (%)” value [11] was 2%. The “Population Membrane Permeable-Phenotype (%)” value [11] was 3%, the “Population Mitochondria Different-Phenotype (%)” value [11] was 12% and the “Population Normal (%)” value [11] was 97%. For the same compound, the “Population Pyknosed Nuclei (%)” value [11] was 15%, the “Population Tubulin-Different-Phenotype (%)” value [11] was 3% and the “Total Cell Count” value [11] was 438. The “Population Apoptotic (%)” value [12] was 50%, the “Population Fragmented Nuclei (%)” value [12] was 15% and the “Population Healthy Nuclei (%)” value [12] was 76%. The “Population Hoechst High Intensity Objects (%)” value [12] was 3%, the “Population Membrane Permeable-Phenotype (%)” value [12] was 8% and the “Population Mitochondria Different-Phenotype (%)” value [12] was 28%. The “Population Mitotic Cells (%)” value [12] was 50%, the “Population Normal (%)” value [12] was 96% and the “Population Pyknosed Nuclei (%)” value [12] was 8%. For the same compound, the “Population Tubulin-Different-Phenotype (%)” value [12] was 32% and the “Total Cell Count” value [12] was 170.

— ChEMBL document CHEMBL4689842, “EUbOPEN Chemogenomics Library wave 1” (2021)
